Source: PubChem BioAssay
Runt-SMMHC FRET: inhibitors of human RUNX1 Runt domain binding to CBFb-SMMHC. Q01196+Q13951. Cerulean-Runt/Venus-CBFb-SMMHC FRET ratio 530/480, 1 h. inhibition, % at 20 µM. 220,000 tested, 0.74% active;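 active means mean inhibition across duplicate retests at 20 µM reaching about 50%, limit read from the data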;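 further: 0% = DMSO wells and 100% = wells with excess untagged CBFb-SMMHC; inhibitors lower the FRET ratio by blocking Runt binding to CBFb-SMMHC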
TbHK1 inh: blocks Trypanosoma brucei hexokinase 1 activity. inhibition, % at 10 µM. AID 1430. recombinant TbHK1, G6PDH-coupled NADH A340. 220,000 tested, 0.11% active;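 active means inhibition of 50% or more in the single-dose primary screen; inactive means inhibition below 50%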
Runt-CBFb FRET: inhibitors of human RUNX1 Runt domain binding to CBFb; 220,000 tested, 0.46% active; Cerulean-Runt/Venus-CBFb FRET ratio 530/480, 1 h; inhibition, % at 20 µM; Q01196+Q13951;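 active means inhibition over about 50% at 20 µM in the single-dose screen, limit read from the data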;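 further: 0% = DMSO wells and 100% = excess unlabeled CBFb competitor control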
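Buffer or medium: Tris pH 7.5 buffer with BSA. Assay system: Cerulean-labeled Runt domain protein. Amount: each fluorescent fusion protein 100 nM. Read-out basis: loss of energy transfer signal. Incubation: 1 h compound exposure, room temperature. Probe or stimulus: Venus-CBFb binding partner, 100 nM. Detection: FRET, excitation 422 nm, emission at 530 and 480 nm.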
RanGTP-Imp inh: inhibitors of RanGTP-importin-beta interaction, primary screen, biochemical, FRET, CFP-Ran, YFP-importin-beta, homogeneous | 300,000 tested, 1.1% active | AID 2216 | cell-free CFP-Ran/YFP-importin-beta FRET ratio | inhibition, % (no concentration beside the values);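 active means more than half of the replicate wells show a fall in the fluorescence ratio signal beyond about 16%, limit read from the data, passing the limit was not always enough; inconclusive means exactly half of the replicate wells pass the set limit; inactive means fewer than half of replicates pass the limit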;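 further: 0% = DMSO wells and 100% = Ran loaded with GDP instead of GTP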
Hck-Nef inh: human Hck-Nef kinase inhibition | 220,000 tested, 0.68% active | inhibition, % at 20 µM | Recombinant Hck-YEEI plus Nef, Z-Lyte FRET kinase assay | P08631;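 active means Hck-Nef kinase inhibition above about 50%, limit read from the data; inactive means inhibition below that limit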;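 further: 0% = DMSO with Hck plus Nef and 100% = Hck alone without Nef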
14-3-3 Bad inh: disrupts binding of bovine 14-3-3 zeta to phospho-Bad peptide | P63103 | TR-FRET 14-3-3zeta/Dy647-pBad peptide displacement, 1 h | inhibition, % at 21.7 µM | 220,000 tested, 0.71% active | AID 781;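 active means inhibition above about 70%, limit read from the data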;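 further: 0% = full 14-3-3 plus peptide FRET controls and 100% = background without 14-3-3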
Target sequence (P63103 whole entry, looked up): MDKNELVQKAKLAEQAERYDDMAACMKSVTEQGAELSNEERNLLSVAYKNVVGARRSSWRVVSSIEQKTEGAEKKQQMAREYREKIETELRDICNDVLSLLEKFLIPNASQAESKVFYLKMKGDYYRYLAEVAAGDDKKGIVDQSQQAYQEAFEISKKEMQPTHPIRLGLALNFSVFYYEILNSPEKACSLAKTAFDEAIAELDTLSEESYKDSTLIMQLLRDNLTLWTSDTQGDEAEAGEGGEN
Hck Nef conf: confirmation of Hck-Nef kinase inhibitors; 1,300 tested, 28% active; calls only at 10 µM; shares compounds with Hck-Nef inh; Recombinant Hck-YEEI:Nef, Z-Lyte FRET kinase assay;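 active means average inhibition of at least 50%, with Z-scores no higher than 3 in both the phospho-tyrosine peptide and fluorescence counterscreens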
An asterisk follows results filed as active. The list is not random: actives were taken first. Their share in the collection is about 2.2%.

COc1cccc(C(=O)/C=C2\Sc3ccccc3N2C)c1 was read as Runt-SMMHC FRET 55*, TbHK1 inh -6, Runt-CBFb FRET 44, RanGTP-Imp inh 2, Hck-Nef inh 106*, 14-3-3 Bad inh -7 and Hck Nef conf inactive.
`O=C(/C=C/c1ccco1)Nc1ccccc1C(=O)O` gave Runt-SMMHC FRET 15, TbHK1 inh -13, Runt-CBFb FRET 30, RanGTP-Imp inh -5, Hck-Nef inh 55*, 14-3-3 Bad inh 34 and Hck Nef conf inactive.
`Fc1ccccc1/C=N/Nc1ncnc2nc[nH]c12` gave Runt-SMMHC FRET -1, TbHK1 inh -34, Runt-CBFb FRET 0, RanGTP-Imp inh -3, Hck-Nef inh 56*, 14-3-3 Bad inh 1 and Hck Nef conf active.
`O=c1c(CN2CCN(Cc3ccccc3)CC2)coc2ccc(Cl)cc12` gave Runt-SMMHC FRET 5, TbHK1 inh -6, Runt-CBFb FRET 0, RanGTP-Imp inh -1, Hck-Nef inh 0 and 14-3-3 Bad inh 72*.
CCOC(=O)C1C(c2ccccc2)NC(=S)NC1(C)O (stereo not given) was read as Runt-SMMHC FRET 0, TbHK1 inh 7, Runt-CBFb FRET 1, RanGTP-Imp inh 0, Hck-Nef inh -6 and 14-3-3 Bad inh 1.
`S=c1[nH]nc(-c2cc(-c3ccccc3)n[nH]2)n1/N=C/C=C/c1ccco1` gave Runt-SMMHC FRET 11, TbHK1 inh 0, Runt-CBFb FRET 26, RanGTP-Imp inh 0, Hck-Nef inh 71*, 14-3-3 Bad inh 5 and Hck Nef conf inactive.
Screening COc1ccc(CN2CCN(C(=O)c3cccnc3)CC2)cc1Br returned Runt-SMMHC FRET -14, TbHK1 inh 4, Runt-CBFb FRET -2, RanGTP-Imp inh -4, Hck-Nef inh -1 and 14-3-3 Bad inh 60.
`COc1ccc(-c2csc3nc(-c4ccccc4OC)oc(=O)c23)cc1` gave Runt-SMMHC FRET -8, TbHK1 inh -15, Runt-CBFb FRET 3, Hck-Nef inh -103 and 14-3-3 Bad inh -1.
For Cc1ccsc1C(=O)NN=C1CCCCCC1 the results were RanGTP-Imp inh 1.
For CCOC(=O)N1CCC(NC(=O)c2ccc3c(Cl)c4c(nc3c2)CCCC4)CC1 the results were Runt-SMMHC FRET -12, TbHK1 inh -11, Runt-CBFb FRET 0, Hck-Nef inh -6 and 14-3-3 Bad inh 2.
`CCOC(=O)c1cc2c(=O)n3cccc(C)c3nc2n(CC(C)C)c1=NC(=O)c1ccco1` gave Runt-SMMHC FRET 88*, TbHK1 inh -15, Runt-CBFb FRET 10, RanGTP-Imp inh 164*, Hck-Nef inh active, 14-3-3 Bad inh -6 and Hck Nef conf inactive.
CN1CCN(c2cc(-c3ccccc3)nc3cc(-c4ccc(F)cc4)nn23)CC1 was read as Runt-SMMHC FRET 3, TbHK1 inh -26, Runt-CBFb FRET -6, RanGTP-Imp inh 0, Hck-Nef inh 7 and 14-3-3 Bad inh -11.
`COc1ccc(Nc2ccc(S(=O)(=O)N3CCCCC3)cc2[N+](=O)[O-])cc1` gave Runt-SMMHC FRET 2, TbHK1 inh 7, Runt-CBFb FRET -2, RanGTP-Imp inh -1, Hck-Nef inh 1 and 14-3-3 Bad inh 85*.
`C/C(=N\NC(=O)c1ccc(OC2OCCOC2Oc2ccc(C(=O)N/N=C(\C)c3ccncc3)cc2)cc1)c1ccncc1` (stereo not given) gave Runt-SMMHC FRET 0, TbHK1 inh -29, Runt-CBFb FRET -3, RanGTP-Imp inh -7, Hck-Nef inh 61*, 14-3-3 Bad inh -25 and Hck Nef conf inactive.
`Cc1cccc(-n2ccnc2SCC(=O)N2CCCc3ccccc32)c1C` gave Runt-SMMHC FRET 0, TbHK1 inh -3, Runt-CBFb FRET -2, RanGTP-Imp inh inconclusive, Hck-Nef inh 2 and 14-3-3 Bad inh 3.
`COc1ccc2c(c1)O/C(=C\c1sccc1C)C2=O` gave Runt-SMMHC FRET 15, TbHK1 inh -9, Runt-CBFb FRET 3, RanGTP-Imp inh 29*, Hck-Nef inh 15 and 14-3-3 Bad inh -1.
`Cc1ccc(S(=O)(=O)N(C)CC(=O)N2CCOCC2)cc1` gave Runt-SMMHC FRET -2, TbHK1 inh -1, Runt-CBFb FRET 2, RanGTP-Imp inh 2, Hck-Nef inh 7 and 14-3-3 Bad inh -5.
For O=C(/C=C/c1cn(-c2ccccc2)nc1-c1cccnc1)NCCN1CCOCC1 the results were Runt-SMMHC FRET -1, TbHK1 inh -5, Runt-CBFb FRET 0, RanGTP-Imp inh -1, Hck-Nef inh 22 and 14-3-3 Bad inh 85*.
Screening CCNC(=O)/C(C#N)=C/c1c(N(Cc2ccccc2)Cc2ccccc2)nc2ccccn2c1=O returned Runt-SMMHC FRET 22, TbHK1 inh -19, Runt-CBFb FRET 8, RanGTP-Imp inh 4, Hck-Nef inh 3 and 14-3-3 Bad inh 5.
For NC(=O)c1c(NC(=O)CN2C(=O)NC(Cc3ccccc3)C2=O)sc2c1CCC2 (stereo not given) the results were Runt-SMMHC FRET -2, TbHK1 inh -16, Runt-CBFb FRET 2, RanGTP-Imp inh 7, Hck-Nef inh 14 and 14-3-3 Bad inh 3.
For O=C(Nc1ccc(S(=O)(=O)Nc2cnc3ccccc3n2)cc1)c1cccc(OC(F)F)c1 the results were RanGTP-Imp inh -4.
Screening CC(C)N1CC(O)=C(c2nc3ccccc3[nH]2)C1=N returned Runt-SMMHC FRET -3, TbHK1 inh 3, Runt-CBFb FRET 0, RanGTP-Imp inh 0, Hck-Nef inh 56*, 14-3-3 Bad inh 12 and Hck Nef conf active.
`Cc1ccc(-c2nc3ccccc3s2)cc1NC(=O)c1cc(-n2cnnc2)ccc1Cl` gave Runt-SMMHC FRET -4, TbHK1 inh -33, RanGTP-Imp inh -1, Hck-Nef inh 91*, 14-3-3 Bad inh 48 and Hck Nef conf inactive.
For CCn1c2ccccc2c2c3ncc4cccn4c3ccc21 the results were Runt-SMMHC FRET 88*, TbHK1 inh -7, Runt-CBFb FRET -35, RanGTP-Imp inh 68*, Hck-Nef inh 95*, 14-3-3 Bad inh -5 and Hck Nef conf inactive.
COc1ccc(C(=O)Nc2ccc(NC(=O)c3ccco3)cc2)cc1 was read as RanGTP-Imp inh -3.
Screening O=C(NCc1ccco1)c1ccc2ccccc2n1 returned Runt-SMMHC FRET 0, TbHK1 inh 0, Runt-CBFb FRET -8, RanGTP-Imp inh -3, Hck-Nef inh 12 and 14-3-3 Bad inh -7.
